In ChEMBL document CHEMBL3763147, “Small Molecule Inhibitors of Ca(2+)-S100B Reveal Two Protein Conformations” (J Med Chem, 2016):
The source made the active and inactive calls. No cut-off for these calls is given here.

Tests used:
[1] = Growth inhibition of human WM115 cells expressing high levels of S100-B by SYBR Green based fluorescence method; assay type: functional, cell-based; details: WM-115
[2] = Growth inhibition of human WM115 cells expressing low levels of S100-B by SYBR Green based fluorescence method; assay type: functional, cell-based; details: WM-115
[3] = molecular target: T1, Protein S100-B (Rattus norvegicus) (UniProt P04631); assay: Displacement of TAMRA-TRTK12 from recombinant rat calcium loaded S100-B at <1 mM by fluorescence polarization competition assay
T1 sequence (whole entry): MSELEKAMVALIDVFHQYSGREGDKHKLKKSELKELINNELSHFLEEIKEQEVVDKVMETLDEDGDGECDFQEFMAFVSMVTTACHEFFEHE

Protein S100-B [4] = molecular target: T2, Protein S100-B (Rattus norvegicus, UniProt P04631); assay: Displacement of TAMRA-TRTK12 from recombinant rat calcium loaded S100-B by fluorescence polarization competition assay
T2 sequence (P04631 whole entry): T1 sequence (whole entry)

Protein S100-B [5] = molecular target: T2, Protein S100-B; assay: Displacement of TAMRA-TRTK12 from recombinant rat calcium loaded S100-B by […] analysis
Protein S100-B [6] = molecular target: T2, Protein S100-B; assay: Binding affinity to recombinant rat calcium loaded S100-B by isothermal titration calorimetry
Protein S100-B [7] = molecular target: T2, Protein S100-B; assay: Binding affinity to recombinant rat calcium loaded S100-B by fluorescence spectrophotometric analysis
In short: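 Competition fluorescence polarization against 10 nM TAMRA-labelled TRTK12 peptide (CapZ residues 265–276) with 1 µM Ca2+-loaded rat S100B. Buffer: 50 mM HEPES pH 7.2, 100 mM KCl, 15 mM NaCl, 10 mM CaCl2, 0.01% Triton X-100, 0.5% DMSO. Compounds titrated from the highest concentration possible. Read at room temperature (ex 544/em 590 nm). KD calculated from the IC50 using the Nikolovska-Coleska equation.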

| SMILES | EC50 [1] [µM] | EC50 [2] [µM] | Activity [3] | IC50 (Protein S100-B [4]) [µM] | Kd (Protein S100-B [5]) [µM] | Kd (Protein S100-B [6]) [µM] | Kd (Protein S100-B [7]) [µM] |
| --- | --- | --- | --- | --- | --- | --- | --- |
| c1cc(C2=NCCCN2)ccc1OCCCCCOc1ccc(C2=NCCCN2)cc1 | 203 | 284 | inactive | – | – | – | – |
| c1cc(C2=NCCCN2)ccc1OCCCCCCOc1ccc(C2=NCCCN2)cc1 | 44.1 | 42.7 | inactive | – | – | – | – |
| c1cc(C2=NCCN2)ccc1OCCCCCOc1ccc(C2=NCCN2)cc1 | 56.2 | 38.9 | inactive | – | – | – | – |
| c1cc(C2=NCCN2)ccc1OCCCCCCCCOc1ccc(C2=NCCN2)cc1 | 21.8 | 24.3 | inactive | – | – | – | – |
| N=C(N)c1ccc(OCCCN(CCCOc2ccc(C(=N)N)cc2)Cc2ccccc2)cc1 | 51.8 | 41 | – | – | – | – | – |
| c1cc(C2=NCCCCN2)ccc1OCCCCCCOc1ccc(C2=NCCCCN2)cc1 | 264 | 301 | inactive | – | – | – | – |
| CCCN(CCCOc1ccc(C(=N)N)cc1)CCCOc1ccc(C(=N)N)cc1 | 864 | 500 | – | – | – | – | – |
| c1cc(C2=NCCCN2)ccc1OCCCCCCCCOc1ccc(C2=NCCCN2)cc1 | 24.8 | 37.9 | inactive | – | – | – | – |
| c1cc(C2=NCCCCN2)ccc1OCCCCCCCOc1ccc(C2=NCCCCN2)cc1 | 7.8 | 9.2 | inactive | – | – | – | – |
| N=C(N)c1ccc(Oc2ccc(-c3cc4ccc(C(=N)N)cc4[nH]3)cc2)cc1 | < 1 | < 1 | – | 66.6 | 6 | – | – |
| c1cc(C2=NCCN2)ccc1OCCCCCCOc1ccc(C2=NCCN2)cc1 | 52 | 34.5 | inactive | – | – | – | – |
| N=C(NCCCCCCCN)c1ccc(OCCCCCCCOc2ccc(C(=N)NCCCCCCCN)cc2)cc1 | 24.3 | 25.4 | – | 6.7 | 0.5 | – | – |
| CNC(=O)NC(=N)c1ccc(OCCCCCCCOc2ccc(C(=N)NC(=O)NC)cc2)cc1 | 131 | 146 | – | 982 | 89.5 | – | – |
| N=C(NC(=O)Nc1ccccc1)c1ccc(OCCCCCCCOc2ccc(C(=N)NC(=O)Nc3ccccc3)cc2)cc1 | 0.4 | 0.5 | – | – | – | – | – |
| N=C(NCCCCCCCN)c1ccc(OCCCCCCCCOc2ccc(C(=N)NCCCCCCCN)cc2)cc1 | 46.3 | 45.8 | – | 18.3 | 1.6 | – | – |
| N=C(N)c1ccc(OCCCCCOc2ccc(C(=N)N)cc2)cc1 [PENTAMIDINE] | 16.3 | 16.7 | – | – | – | 50 | 44 |
| c1cc(C2=NCCCN2)ccc1OCCCCCCCOc1ccc(C2=NCCCN2)cc1 | 612 | 289 | inactive | – | – | – | – |
| N=C(N)c1ccc(OCCCCCCCCOc2ccc(C(=N)N)cc2)cc1 | 245 | 234 | – | – | – | – | – |
| N=C(N)c1ccc(OCCCCCCCOc2ccc(C(=N)N)cc2)cc1 [HEPTAMIDINE] | 11.5 | 25.6 | – | – | – | – | – |
| c1cc(C2=NCCN2)ccc1OCCCCCCCOc1ccc(C2=NCCN2)cc1 | 32.2 | 21.2 | inactive | – | 203 | – | – |
| c1cc(C2=NCCCCN2)ccc1OCCCCCOc1ccc(C2=NCCCCN2)cc1 | 20 | 19 | inactive | – | – | – | – |
| c1cc(C2=NCCCCN2)ccc1OCCCCCCCCOc1ccc(C2=NCCCCN2)cc1 | 5.4 | 4.8 | inactive | – | – | – | – |
| N=C(NCCCCCN)c1ccc(OCCCCCOc2ccc(C(=N)NCCCCCN)cc2)cc1 | – | – | – | 51.1 | 4.6 | – | – |
